Here are results for 2 molecules from ChEMBL document CHEMBL3877303 (J Med Chem, 2017).

The nature of data set [1]: Growth inhibition of mouse BAF3 cells measured after 72 hrs by CellTiter-Glo or CCK8 assay. It is filed as cell-based. The gist of the method: (§1)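 Cells at 1 to 2.5×10^4 cells/mL were incubated with a range of compound concentrations for 72 h. Viability was read by CellTiter-Glo luminescence or CCK-8 absorbance (450/655 nm) and normalized to DMSO control. GI50 came from curve fitting, with triplicate testing.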
(In general: Cellular ATP, detected with luciferase, serves as a proxy for viable cell number.)

The target in data set [2] is Tyrosine-protein kinase Blk (Homo sapiens, UniProt P51451). Put plainly: Inhibition of Tel-fused BLK (unknown origin) expressed in BAF3 cells assessed as growth inhibition measured after 72 hrs by CellTiter-Glo or CCK8 assay. In kind it is cell-based. The gist of the method:
(§2)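 BaF3 lines were made by retroviral transduction with kinase-fusion MSCV vectors packaged in HEK293T cells. Cells were selected with puromycin for 48 h, then selected again without IL-3 so growth depends on the introduced kinase. […] They were seeded at 1 to 2.5×10^4 cells/mL with compound dilutions and incubated 72 h. Viability was read by CellTiter-Glo luminescence or CCK-8 absorbance (450/655 nm), normalized to DMSO control; GI50 was curve-fitted from triplicate tests.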

Data set [3] deals with T1, Discoidin domain-containing receptor 2 (Homo sapiens) (UniProt Q16832).
T1 sequence (whole entry): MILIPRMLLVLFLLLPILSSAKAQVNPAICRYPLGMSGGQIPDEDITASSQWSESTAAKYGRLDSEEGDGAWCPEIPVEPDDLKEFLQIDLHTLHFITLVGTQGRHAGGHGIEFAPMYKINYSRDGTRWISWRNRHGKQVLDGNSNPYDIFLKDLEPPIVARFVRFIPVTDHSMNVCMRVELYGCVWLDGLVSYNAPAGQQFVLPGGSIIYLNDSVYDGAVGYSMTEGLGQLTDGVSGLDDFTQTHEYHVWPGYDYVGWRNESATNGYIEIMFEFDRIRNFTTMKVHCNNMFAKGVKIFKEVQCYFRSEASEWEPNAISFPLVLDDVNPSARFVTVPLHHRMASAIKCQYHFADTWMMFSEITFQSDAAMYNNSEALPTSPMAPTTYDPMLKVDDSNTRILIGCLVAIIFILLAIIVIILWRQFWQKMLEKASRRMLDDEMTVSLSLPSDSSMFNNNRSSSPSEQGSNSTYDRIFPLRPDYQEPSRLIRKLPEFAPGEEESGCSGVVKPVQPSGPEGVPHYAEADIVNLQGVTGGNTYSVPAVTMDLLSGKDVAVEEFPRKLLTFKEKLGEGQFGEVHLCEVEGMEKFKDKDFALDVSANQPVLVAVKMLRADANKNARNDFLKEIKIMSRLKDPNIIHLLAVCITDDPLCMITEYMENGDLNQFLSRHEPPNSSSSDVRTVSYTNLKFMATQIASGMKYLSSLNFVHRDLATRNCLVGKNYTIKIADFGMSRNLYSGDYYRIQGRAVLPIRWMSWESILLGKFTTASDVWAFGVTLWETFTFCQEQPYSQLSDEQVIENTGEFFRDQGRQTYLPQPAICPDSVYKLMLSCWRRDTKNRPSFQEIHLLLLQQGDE
Put plainly: Inhibition of BCR-fused DDR2 (unknown origin) expressed in BAF3 cells assessed as growth inhibition measured after 72 hrs by CellTiter-Glo or CCK8 assay. In kind it is cell-based. In outline: as §2

Data set [4] concerns the target Vascular endothelial growth factor receptor 2 (Homo sapiens) (UniProt P35968). Put plainly: Inhibition of Tel-fused VEGFR2 (unknown origin) expressed in BAF3 cells assessed as growth inhibition measured after 72 hrs by CellTiter-Glo or CCK8 assay. In kind it is cell-based. The gist of the method:
as §2

A further data set deals with BaF3. Put plainly: Inhibition of BCR/ABL p210 fusion protein T315I mutant (unknown origin) expressed in BAF3 cells assessed as growth inhibition measured after 72 hrs by CellTiter-Glo or CCK8 assay. In kind it is cell-based. The conditions noted are these: Homo sapiens. The gist of the method:
as §2

A short description of data set [5]: Antiproliferative activity against human GISTT1 cells measured after 72 hrs by CellTiter-Glo or CCK8 assay. It is filed as functional. Particulars: GISTT1, 72 h. In outline: as §1
The nature of data set [6]: Antiproliferative activity against human GIST882 cells measured after 72 hrs by CellTiter-Glo or CCK8 assay. In kind it is functional. The conditions noted are these: GIST882, 72 h. The gist of the method:
as §1

Data set [7] is described as follows: Antiproliferative activity against human GIST48B cells measured after 72 hrs by CellTiter-Glo or CCK8 assay. It is filed as functional. The gist of the method: as §1
Data set [8] can be described thus: Antiproliferative activity against human MV4-11 cells measured after 72 hrs by CellTiter-Glo or CCK8 assay. Particulars: MV4-11, 72 h. In kind it is functional. The gist of the method:
as §1

Data set [9] is described as follows: Antiproliferative activity against human MOLM14 cells measured after 72 hrs by CellTiter-Glo or CCK8 assay. In kind it is functional. Particulars: MOLM-14, 72 h. The gist of the method: as §1
A short description of data set [10]: Antiproliferative activity against human U937 cells measured after 72 hrs by CellTiter-Glo or CCK8 assay. In kind it is functional. Particulars: U-937, 72 h. The gist of the method: as §1
Data set [11] in a line: Antiproliferative activity against human HL60 cells measured after 72 hrs by CellTiter-Glo or CCK8 assay. It is filed as functional. Particulars: HL-60, 72 h. The gist of the method:
as §1

Data set [12] in a line: Antiproliferative activity against human Rec1 cells measured after 72 hrs by CellTiter-Glo or CCK8 assay. In kind it is functional. Particulars: Rec1, 72 h. The gist of the method: as §1
Data set [13] is described as follows: Antiproliferative activity against CHO cells measured after 72 hrs by CellTiter-Glo or CCK8 assay. Particulars: chinese hamster. In kind it is cell-based, Cricetulus griseus. In outline: as §1
A short description of data set [14]: Cell cycle arrest in human K562 cells assessed as accumulation at G0/G1 phase at 0.3 uM after 24 hrs by propidium iodide/RNase staining based flow cytometry. It is filed as functional. The gist of the method: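 Cells were exposed to serially diluted compound, then fixed in cold 70% ethanol overnight at -20 °C. They were stained with PI/RNase buffer for DNA-content cell-cycle analysis.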
On the technique in general: In flow cytometry, cells or beads pass a laser one at a time.

Data set [15] is described as follows: Tmax in Sprague-Dawley rat at 1 mg/kg, iv. In kind it is ADME, organism-based. Particulars: in vivo. In outline:
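Male Sprague-Dawley rats, 6-8 weeks old, fasted overnight, dosed iv or po. Jugular vein blood (~0.2 mL, heparin) sampled at 1 min to 8 h (iv) or 5 min to 24 h (po). Plasma separated by centrifugation at 2-8 °C and stored at -80 °C before analysis.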

Data set [16] is described as follows: Anticancer activity against human K562 cells xenografted in nu/nu mouse assessed as tumor growth inhibition at 100 mg/kg administered daily via oral gavage measured 28 days post compound treatment relative to vehicle-treated control. It is filed as functional. Particulars: 672 h, read-out: TGI. In outline:
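Female nu/nu mice received ten million K562 cells subcutaneously in the right flank, in PBS mixed 1:1 with Matrigel. Daily oral gavage began at 200-400 mm³ tumor size, with 4 or 5 mice per group. Dosing was 25, 50 or 100 mg/kg/d or vehicle (0.5% methylcellulose/0.4% Tween80) for 28 days. Body weight and tumor size were normalized to initial values, and final tumor weight was recorded. Data are mean ± SEM.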

The target of data set [17] is T1, Discoidin domain-containing receptor 2 (Homo sapiens). Put plainly: Inhibition of recombinant His-tagged human DDR2 cytoplasmic domain expressed in baculovirus expression system assessed as residual activity at 1 uM by KINOMEscan binding assay relative to control.
The target of data set [18] is Mast/stem cell growth factor receptor Kit (Homo sapiens, UniProt P10721). Particulars: GISTT1, 1 uM.
Sequence of Mast/stem cell growth factor receptor Kit (P10721 whole entry): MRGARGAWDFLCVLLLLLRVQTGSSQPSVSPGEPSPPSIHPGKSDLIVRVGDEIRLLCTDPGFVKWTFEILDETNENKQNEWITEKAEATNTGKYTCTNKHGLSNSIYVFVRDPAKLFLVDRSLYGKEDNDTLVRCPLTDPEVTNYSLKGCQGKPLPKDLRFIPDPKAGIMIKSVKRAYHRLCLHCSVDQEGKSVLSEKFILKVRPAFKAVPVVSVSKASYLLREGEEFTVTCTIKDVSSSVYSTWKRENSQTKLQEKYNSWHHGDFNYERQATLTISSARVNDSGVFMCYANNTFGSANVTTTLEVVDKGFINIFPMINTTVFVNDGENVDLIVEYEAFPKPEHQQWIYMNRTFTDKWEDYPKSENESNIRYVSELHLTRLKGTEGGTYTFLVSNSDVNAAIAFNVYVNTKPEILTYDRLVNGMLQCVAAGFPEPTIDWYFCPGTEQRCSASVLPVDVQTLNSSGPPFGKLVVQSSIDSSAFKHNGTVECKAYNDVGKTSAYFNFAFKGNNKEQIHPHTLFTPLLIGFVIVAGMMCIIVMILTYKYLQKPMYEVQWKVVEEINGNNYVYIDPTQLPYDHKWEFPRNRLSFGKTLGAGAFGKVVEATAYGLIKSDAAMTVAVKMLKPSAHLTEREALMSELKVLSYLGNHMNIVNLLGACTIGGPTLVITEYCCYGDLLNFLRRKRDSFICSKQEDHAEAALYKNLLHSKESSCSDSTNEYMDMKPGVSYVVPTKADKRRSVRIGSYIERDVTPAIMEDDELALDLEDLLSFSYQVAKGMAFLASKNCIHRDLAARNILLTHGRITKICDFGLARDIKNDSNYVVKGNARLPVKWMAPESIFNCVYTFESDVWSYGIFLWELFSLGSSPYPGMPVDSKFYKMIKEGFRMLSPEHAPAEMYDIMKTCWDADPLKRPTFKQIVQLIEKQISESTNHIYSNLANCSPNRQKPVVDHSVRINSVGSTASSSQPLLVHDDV

As usually defined, the GI50 is the concentration at which growth is held to half of that of the control. By Tmax is commonly meant the time from dosing to the highest level.

Activity calls are given as the source filed them. No cut-off for these calls is given here.

Sequence of Vascular endothelial growth factor receptor 2 (Homo sapiens) (P35968 whole entry, the tested form may be a part): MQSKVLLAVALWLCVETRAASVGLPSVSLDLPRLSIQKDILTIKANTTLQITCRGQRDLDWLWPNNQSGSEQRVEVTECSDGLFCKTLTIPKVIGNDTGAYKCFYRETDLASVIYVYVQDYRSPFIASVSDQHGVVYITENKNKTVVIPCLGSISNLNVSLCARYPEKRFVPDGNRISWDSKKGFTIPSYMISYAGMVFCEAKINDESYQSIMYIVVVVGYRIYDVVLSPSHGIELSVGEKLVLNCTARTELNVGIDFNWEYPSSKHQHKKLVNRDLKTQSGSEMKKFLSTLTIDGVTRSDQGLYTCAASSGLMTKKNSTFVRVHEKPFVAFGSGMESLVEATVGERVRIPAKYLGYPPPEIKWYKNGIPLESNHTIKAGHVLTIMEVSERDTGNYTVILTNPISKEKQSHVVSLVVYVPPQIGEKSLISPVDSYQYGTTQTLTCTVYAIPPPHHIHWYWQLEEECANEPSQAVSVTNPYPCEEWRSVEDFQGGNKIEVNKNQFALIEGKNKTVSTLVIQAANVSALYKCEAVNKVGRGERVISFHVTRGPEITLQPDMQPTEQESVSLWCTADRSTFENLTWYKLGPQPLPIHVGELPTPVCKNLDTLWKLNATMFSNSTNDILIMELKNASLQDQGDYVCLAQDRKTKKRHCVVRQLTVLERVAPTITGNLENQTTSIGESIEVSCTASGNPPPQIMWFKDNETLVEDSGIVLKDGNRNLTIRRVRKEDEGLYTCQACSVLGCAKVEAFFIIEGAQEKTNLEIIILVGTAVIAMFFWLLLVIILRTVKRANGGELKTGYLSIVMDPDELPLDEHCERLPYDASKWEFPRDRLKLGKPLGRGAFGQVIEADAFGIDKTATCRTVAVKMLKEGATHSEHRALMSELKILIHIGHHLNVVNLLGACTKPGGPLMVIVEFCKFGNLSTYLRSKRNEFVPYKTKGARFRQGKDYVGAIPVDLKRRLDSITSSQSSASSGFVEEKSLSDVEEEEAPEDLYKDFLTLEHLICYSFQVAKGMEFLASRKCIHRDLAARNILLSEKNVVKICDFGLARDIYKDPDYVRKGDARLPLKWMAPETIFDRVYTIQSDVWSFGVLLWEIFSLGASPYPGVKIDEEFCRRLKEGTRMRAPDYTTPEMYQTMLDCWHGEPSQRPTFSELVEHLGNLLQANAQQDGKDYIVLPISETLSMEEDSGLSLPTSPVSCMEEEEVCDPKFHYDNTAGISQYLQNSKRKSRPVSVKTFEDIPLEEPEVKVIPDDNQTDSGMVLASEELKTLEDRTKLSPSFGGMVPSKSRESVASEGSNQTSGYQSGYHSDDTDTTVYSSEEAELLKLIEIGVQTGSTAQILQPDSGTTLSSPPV
Sequence of Tyrosine-protein kinase Blk (P51451 2-505 limits assumed): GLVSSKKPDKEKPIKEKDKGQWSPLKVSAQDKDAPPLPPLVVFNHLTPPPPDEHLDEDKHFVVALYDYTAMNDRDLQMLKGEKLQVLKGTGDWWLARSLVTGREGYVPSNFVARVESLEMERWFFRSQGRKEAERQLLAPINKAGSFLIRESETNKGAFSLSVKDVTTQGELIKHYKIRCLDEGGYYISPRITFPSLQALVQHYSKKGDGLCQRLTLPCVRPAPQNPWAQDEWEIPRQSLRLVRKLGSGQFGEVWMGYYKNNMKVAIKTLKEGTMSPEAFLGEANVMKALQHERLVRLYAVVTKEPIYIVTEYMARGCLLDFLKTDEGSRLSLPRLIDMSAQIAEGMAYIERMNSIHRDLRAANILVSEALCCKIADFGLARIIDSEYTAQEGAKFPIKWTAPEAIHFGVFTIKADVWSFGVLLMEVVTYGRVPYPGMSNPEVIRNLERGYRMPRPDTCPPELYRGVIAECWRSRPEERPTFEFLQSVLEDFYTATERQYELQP

`Cc1ccc(C(=O)N2CCC(Oc3cc(NC(=O)c4ccc(CN5CCN(C)CC5)c(C(F)(F)F)c4)ccc3C)CC2)cn1`: the GI50 at 72 h in [1] and in data set [13] was more than 10 µM throughout. The GI50 was 0.658 µM in data set [2]; 6.08 µM in data set [3]; 0.035 µM in [4]; more than 10 µM with BaF3; 0.023 µM in data set [5]; 0.095 µM in data set [6]. In addition, the concentration for 50% growth inhibition (GI50) came out at 3.96 µM in data set [7]; 8.14 µM in data set [8]; 8.49 µM in data set [9]; 5.73 µM in data set [10]; 7.34 µM in data set [11]; 3.47 µM in data set [12]. For the same molecule, the result in data set [14] was Active. In data set [15], the Tmax came out at 1.02 min. Besides, the inhibition in vivo at 100 mg/kg in data set [16] is 66.8%. In addition, the Activity in [17] worked out at 0.65%.
For `Cc1ccc(NC(=O)c2ccc(CN3CCN(C)CC3)cc2)cc1Nc1nccc(-c2cccnc2)n1` [IMATINIB], the GI50 at 72 h in [1] and in [13] was more than 10 µM each time. In addition, the GI50 was more than 10 µM in data set [2]; more than 10 µM in [3]; more than 10 µM in data set [4]; 0.008 µM in data set [5]; 0.014 µM in data set [6]; more than 10 µM in [7]. Also, the GI50 in [8], in data set [9], in [10], in data set [11] and in data set [12] was more than 10 µM each time. In data set [16], the inhibition in vivo at 100 mg/kg came to 31.9%. In addition, the inhibition entry in data set [18] is “Active”.
